Test results as given in paper PMC6568187 (Theranostics, 2019).

Key:
U87-MG cells [1] = assay: Organelle co-localization; format: cell-based; conditions: 20 µM, 37 °C, DMEM/F12 with 10% FBS pH 7.4
Summary of the method: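 50,000 U87-MG cells were plated in chamber wells and adhered overnight. Then 20 μM test compound for 30 min, two PBS washes, organelle trackers (LysoTracker Green DND 26, MitoTracker Green FM, BODIPY FL C5-ceramide–BSA, ER Tracker Green), then NucBlue 10 min. Confocal imaging, 60x water objective. Lasers: 488 nm for organelle stains, 405 nm for nuclei, 633 nm for dye. Cells re-imaged after 24 h in FluoroBrite DMEM + 10% FBS; co-localization expressed as Pearson's R.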

[2] = in DMSO; λex 730 nm; used as standard; listed as ICG; cited from earlier work
[3] = Photostability under LED illumination; format: physicochemical; conditions: 780 nm LED
Summary of the method: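 Solutions in 10 mM PBS pH 7.4, and in H2O with 1% DMSO, were left open to air and illuminated with a 780 nm LED. Dyes were used either equimolar (20 µM) or diluted to equal absorbance at 780 nm (1.7–2.7 µM). Absorbance at 780 nm was read every 10 min up to 60 min and plotted against time.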

[4] = Solubility measurement by UV absorbance; format: physicochemical
Summary of the method: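 DMSO stocks (100 mM) were diluted to 0–1000 μM in 10 mM PBS pH 7.4 with 1% DMSO; H2O and DMEM ± 10% FBS were also tested. Samples were shaken in the dark 6 h at room temperature (25 °C), equilibrated overnight and centrifuged at 600 x g for 15 min. Supernatant absorbance was read at 780 nm against blank, in triplicate.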

Photophysical properties = format: physicochemical; conditions: 10 mM PBS buffer pH 7.4
Summary of the method: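 Dyes in 10 mM PBS pH 7.4, 1 cm cuvettes. Excitation 730 nm; integrated emission 740–900 nm, with maximum absorbance kept below 0.1. Quantum yield came from the gradient of integrated fluorescence vs absorbance over several concentrations, referenced to ICG in DMSO (Φ 0.13). Relative absorbance and fluorescence were compared at 5 µM in the same buffer.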

[5] = In vivo biodistribution and clearance; conditions: normal CD-1 mice, 25 nmol intravenous, imaging 0.5-4 h
U87-MG cells [6] = assay: Cytotoxicity assay; format: cell-based; conditions: read-out: IC50 (cytotoxicity), 72 h in the dark, AlamarBlue
Summary of the method: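 U87-MG cells grown in DMEM with 10% FBS at 37 °C, 5% CO2, passaged at 70% confluency. Seeded at 5000 cells/well and left overnight. DMSO stocks (0.02 M) were diluted in protein-free hybridoma medium (PFHM-II) to final 0.01–80 μM, then incubated 72 h. AlamarBlue added for 2 h; fluorescence read at Ex/Em 560/590 nm. Viability = background-corrected signal vs full-viability control ×100; n=5, mean ± SD.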

[7] = Aggregation: concentration dependence of absorbance spectra; format: physicochemical; conditions: 1.25 - 20 µM in 10 mM pH 7.4 PBS buffer
most cell lines = conditions: read-out: IC50 (cytotoxicity); cited from earlier work

Row | photostability ([3]; 1 h, A 2.7 µM, B 2 µM, 1 1.7 µM (same absorbance at 780 nm), 10 mM pH 7.4 PBS) | photodecomposition t1/2 ([3]; same absorbance at 780 nm, 10 mM pH 7.4 PBS buffer) [min] | solubility (soluble up to) ([4]; 10 mM pH 7.4 PBS buffer) [µM] | concentration at which it begins to aggregate ([4]; H2O) [µM] | solubility ([4]; in water, 25 °C) | brightness (εmax x Φ) (Photophysical properties) | εmax (Photophysical properties) [cm^-1M^-1] | λabs (Photophysical properties) [nm] | λem (Photophysical properties) [nm] | ∆λ (Stokes' shift) (Photophysical properties) [nm] | relative brightness (Photophysical properties; relative to A) | Φ (fluorescence quantum yield) (Photophysical properties; λex 730 nm, standard A in DMSO) | H-aggregation from absorbance spectra [7] | SMILES | localization after time 0.5 h (U87-MG cells [1]) | localization after time 24 h (U87-MG cells [1]) | Φ (fluorescence quantum yield) of the standard [2] | organ signal / excretion [5] | IC50 (U87-MG cells [6]) [µM] | IC50 (most cell lines) [µM]
1 | – | – | – | – | – | – | – | – | – | – | – | – | – | CC1(C)C(/C=C/C=C/C=C/C=C2\N(CCCCS(=O)(=O)O)c3ccc4ccccc4c3C2(C)C)=[N+](CCCCS(=O)(=O)[O-])c2ccc3ccccc3c21 [compound A, indocyanine green] | golgi and ER | golgi and lysosome | 0.13 | – | – | –
2 | least stable and decomposed | < 10 | ≥ 1000 | 100 | much less soluble | 3689 | 149940 | 775 | 799 | 24 | 1.90 | 0.025 | blue-shifted shoulder | CC1(C)C(/C=C/C2=C(Cl)C(=C/C=C3\N(CCCCCC(=O)O)c4ccccc4C3(C)C)/CCC2)=[N+](CCCCCC(=O)O)c2ccccc21 [compound B] | mitochondria | mitochondria and lysosome | – | high signal in the liver and low signal in duodenum even after 4 h post-injection | 19.1 ± 1.01 | ~20
